Source: ChEMBL document CHEMBL3244020, “Trichloroacetamidines, a new class of positive inotropic agents” (J Med Chem, 1978)
Calls of active or inactive are those of the source. The rule behind the calls is not given here.

Assays:
[1] = Inhibition of guinea pig kidney Na+-K+ dependent ATPase after 10 to 20 mins; parameters: species or system Cavia porcellus; settings: read-out: I50
Summary of the method: (§1)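 Partially purified membrane ATPase from calf heart or guinea pig renal cortex. Reaction started by final addition of enzyme. Incubated at 37 °C under air, with aliquots taken at 10 and 20 min. Liberated phosphate measured by the Lowry–Lopez method. I50 came from log inhibitor vs percent inhibition lines, at least three points. This was done only where acute inhibition was >50% at 1 × 10⁻³ M.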

[2] = Dissociation constant, pKa of the compound; type: physicochemical
Summary of the method: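 pKa determined in water or in 30% EtOH–70% H2O, depending on compound.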

[3] = Inhibition of calf heart Na+-K+ dependent ATPase after 10 to 20 mins; parameters: species or system Bos taurus; settings: read-out: I50; summary of the method: as §1
[4] = Inhibition of guinea pig kidney Na+-K+ dependent ATPase preincubated for 30 mins measured after 10 to 20 mins; parameters: species or system Cavia porcellus; settings: read-out: I50
Summary of the method: (§2)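 Partially purified membrane ATPase from calf heart or guinea pig renal cortex. Inhibitor plus enzyme were preincubated 30 min at 10× final concentrations, then added to the otherwise complete assay system. Incubated at 37 °C under air, with aliquots taken at 10 and 20 min. Liberated phosphate measured by the Lowry–Lopez method. I50 came from log inhibitor vs percent inhibition lines, at least three points.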

[5] = Inhibition of calf heart Na+-K+ dependent ATPase preincubated for 30 mins measured after 10 to 20 mins; parameters: species or system Bos taurus; settings: read-out: I50; summary of the method: as §2
[6] = Positive inotropic activity in cat heart papillary muscle assessed as increase in contractile force at 2.5 ug/mL measured for 5 to 30 mins; type: functional, Felis catus, Muscle tissue
Summary of the method: (§3)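 Right-ventricular cat papillary muscles in Krebs–Henseleit at 37 °C, field-stimulated at 1/s (4–10 ms, 6–10 V). Muscles equilibrated about 90 min, until force fell to 25–30% of original. Compound added and force recorded at 5, 10, 20 and 30 min, followed by ouabain 0.5 μg/mL. Positives were retested on three more preparations at ≥3 concentrations. Scored as mg increase in contractile force.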

[7] = (§4) Positive inotropic activity in cat heart papillary muscle assessed as increase in contractile force at 0.63 ug/mL measured for 5 to 30 mins; type: functional, Felis catus, Muscle tissue
Summary of the method: (§5)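 Right-ventricular papillary muscles from cat hearts in a 100-mL bath of Krebs–Henseleit solution at 37 °C, driven electrically with square waves of 4–10 ms, 6–10 V, 1/s. Equilibrated about 90 min until force fell to 25–30% of initial. Compound added, contractile force read at 5, 10, 20 and 30 min, then ouabain 0.5 μg/mL as a responsiveness check. Positive inotropy means a rise above 20%.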

[8] = species: Felis catus; test: Positive inotropic activity in heart papillary muscle isolated from reserpine-treated cat assessed as increase in contractile force at 10 ug/mL measured for 5 to 30 mins; type: functional, tissue-based; settings: Muscle tissue
Summary of the method: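 Cats pretreated with reserpine 0.5 mg/kg ip before papillary muscle isolation. Right-ventricular muscles kept in Krebs–Henseleit at 37 °C, stimulated at 1/s, and force recorded at 5–30 min after compound addition.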

[9] = (§6) Positive inotropic activity in cat heart papillary muscle assessed as increase in contractile force at 10 ug/mL measured for 5 to 30 mins; type: functional, Felis catus, Muscle tissue; summary of the method: as §3
[10] = species: Felis catus; test: Positive inotropic activity in cat heart papillary muscle assessed as increase in contractile force up to 10 ug/mL measured for 5 to 30 mins in presence of beta-adrenergic inhibitor sotalol; type: functional, tissue-based
Summary of the method: (§7)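 Cat right-ventricular papillary muscle in Krebs–Henseleit at 37 °C, electrically driven at 1/s. Force recorded 5–30 min after compound, in the presence of the β-blocker sotalol at 10 μg/mL. Scored as mg increase in contractile force.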

[11] = Positive inotropic activity in cat heart papillary muscle assessed as concentration required to increase contractile force by 500 mg measured for 5 to 30 mins; type: functional, Felis catus, Muscle tissue; summary of the method: as §3
[12] = species: Felis catus; test: as §6; type: functional; settings: Muscle tissue; summary of the method: as §3
[13] = Positive inotropic activity in cat heart papillary muscle assessed as increase in contractile force at 0.156 ug/mL measured for 5 to 30 mins; type: functional, Felis catus, Muscle tissue
Summary of the method: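 Right-ventricular cat papillary muscles in Krebs–Henseleit solution at 37 °C, paced at 1/s (4–10 ms, 6–10 V square waves). Equilibrated about 90 min; compound added once force had fallen to 25–30% of original (1.5–2 h). Force recorded 5, 10, 20 and 30 min after addition, then ouabain 0.5 μg/mL added. Increase over 20% scored positive. Actives retested on three further preparations at ≥3 concentrations.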

[14] = species: Felis catus; test: Positive inotropic activity in cat heart papillary muscle assessed as increase in contractile force at 10 ug/mL measured for 5 to 30 mins in presence of beta-adrenergic inhibitor sotalol; type: functional, tissue-based; summary of the method: as §7
[15] = Positive inotropic activity in cat heart papillary muscle assessed as increase in contractile force at 0.8 ug/mL measured for 5 mins (reference value: 1080 mg); type: functional, Felis catus, Muscle tissue
[16] = species: Felis catus; test: as §4; type: functional; settings: Muscle tissue; summary of the method: as §5

| Compound | Activity [6] [mg] | Activity [9] [mg] | Activity [10] | Activity [11] [µg/mL] | other results |
| --- | --- | --- | --- | --- | --- |
| COc1ccc(CNC(=N)C(F)(Cl)Cl)cc1 | – | – | – | – | IC50 [1]: 15 µM; pKa [2]: 6.18; IC50 [3]: 20 µM; IC50 [4]: 2 µM; IC50 [5]: 2 µM |
| Cl.N=C(NCC1CC1)C(Cl)(Cl)Cl | 201 | 201 | Active | 3.21 | Activity [7]: <200 mg; Activity [8]: Active |
| O=C(NCCO)C(Cl)(Cl)Cl | – | – | Active | – | Activity [12]: inactive |
| N=C(NCc1cn(C(=O)c2ccccc2)c2ccccc12)C(Cl)(Cl)Cl | 201 | >600 | Active | 6.2 | Activity [7]: <200 mg; Activity [8]: Active |
| N=C(Nc1ccccc1)C(Cl)(Cl)Cl | – | – | – | – | Activity [12]: inactive |
| N=C(NCCc1ccccc1)C(Cl)(Cl)Cl | – | – | – | – | Activity [12]: inactive |
| Cc1ccc(CNC(=N)C(Cl)(Cl)Cl)cc1.Cl | <200 | >600 | Active | 8.43 | Activity [7]: <200 mg |
| COc1cccc(CNC(=N)C(Cl)(Cl)Cl)c1.Cl | – | 201 | Active | >10 | – |
| N=C(NCC(O)COc1ccccc1)C(Cl)(Cl)Cl (stereo unspecified) | – | 201 | Active | – | – |
| N=C(NCCc1c[nH]c2ccccc12)C(Cl)(Cl)Cl | 201 | >600 | Active | 2.33 | IC50 [1]: 150 µM; IC50 [3]: 33 µM; IC50 [4]: 4 µM; Activity [13]: 201 mg |
| COc1ccccc1CNC(=N)C(Cl)(Cl)Cl.Cl | 201 | 201 | Active | 4.75 | Activity [7]: <200 mg; Activity [8]: Active |
| N=C(NCCc1ccc(O)cc1)C(Cl)(Cl)Cl | – | >600 | Active | – | – |
| CN(C)C(=N)C(Cl)(Cl)Cl.Cl | – | >600 | Active | – | – |
| N=C(NCC(O)c1ccccc1)C(Cl)(Cl)Cl (stereo unspecified) | – | >600 | Active | – | – |
| COC(CNC(=N)C(Cl)(Cl)Cl)COc1ccccc1 (stereo unspecified) | – | 201 | Active | – | – |
| N=C(NCc1ccccc1)C(Cl)(Cl)Cl | – | <200 | Active | – | – |
| ClC(Cl)(Cl)C1=NCCCN1 | 201 | >600 | – | 2.77 | Activity [14]: inactive; Activity [13]: <200 mg |
| C=CCN(C)C(=N)C(Cl)(Cl)Cl.O=C(O)/C=C\C(=O)O | 201 | >600 | Active | 5.47 | Activity [7]: <200 mg |
| CC(CCc1ccc(O)cc1)NCCc1ccc(O)c(O)c1 (stereo unspecified) [DOBUTAMINE] | – | – | – | – | Activity [15]: 1640 mg |
| Cl.N=C(NCCc1ccc(O)c(O)c1)C(Cl)(Cl)Cl | <200 | 201 | – | >10 | Activity [16]: inactive; Activity [14]: inactive |
